Assay results taken from paper PMC5010496 (Cancer research, 2016).

Key:
CAG myeloma cells = assay: Caspase3/7-GLO apoptosis assay, CAG; assay type: cell-based, human
In short: (§1)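 Myeloma cells in complete medium were pre-treated for 1 hr with JNK inhibitor or DMSO vehicle, then given or not given 30 μM test peptide, for 9 hr total. Caspase 3/7 activity was read by Caspase3/7-GLO luminescence and expressed as fold increase over vehicle alone (set to 1.0).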

MM.1R myeloma cells = assay: Caspase3/7-GLO apoptosis assay, MM.1R; assay type: cell-based, human; conditions: MM.1R cells
In short: as §1

[1] = system: CAG, RPMI-8226, KMS-12, U266, MM.1R myeloma cells; assay: Cell growth assay, human myeloma cells; assay type: cell-based; conditions: three-day growth assay, relative to SSTNIGF1R
In short: (§2)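 Myeloma cells (2.5 × 10^4/well) were grown in RPMI 1640 with 4 mM L-glutamine, 10% FBS and 0.05 mM β-mercaptoethanol; CAG cells also received 40 μg/mL Geneticin. Cells were grown with 30 μM test peptide or its variant for 3 days at 37 °C, 7.5% CO2. Cell number was read by CellTiter-GLO as % increase relative to untreated cells.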

[2] = molecular target: IGF1R and αvβ5 integrin complex with Sdc1 (Homo sapiens, UniProt P06756+P08069+P18084); assay: Immunoprecipitation of Sdc1 with competing SSTN peptides; assay type: binding
In short: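 CAG cell lysates from suspension culture were immunoprecipitated with isotype-matched control mIgG1 or mAbs to Sdc1 (B-A38), αvβ5 integrin (P1F6) and/or IGF1R (JBW902), in the presence of test peptide (1 μM) or a variant peptide (1, 3 or 10 μM). Precipitates were probed for Sdc1, IGF1R and αvβ5 integrin.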

HMEC-1 endothelial cells = assay: Cell growth assay, HMEC-1; assay type: cell-based, human; conditions: 30 μM peptide, 3 days
In short: (§3)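 Endothelial cells (1–2 × 10^3/well) were grown in complete medium with 30 μM test peptide or its variant for 3 days at 37 °C, 7.5% CO2. Cell number was read by CellTiter-GLO and expressed as % increase relative to untreated cells.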

HUVEC endothelial cells = assay: Cell growth assay, HUVEC; assay type: cell-based, human; conditions: 30 μM peptide, 3 days, Sdc1-positive HUVEC
In short: as §3

CAG myeloma xenografts = assay: CAG myeloma xenograft growth and tumor angiogenesis in nude mice; assay type: in vivo, mouse; conditions: Alzet pump 3.65 mg/kg/day, 4 weeks
HUVECs = assay: Stress and apoptosis marker antibody array, HUVEC; assay type: cell-based, human; conditions: 30 μM, 24 hr
ASK1 = assay type: cell-based, human; conditions: CAG and MM.1R cells, 10 μM
In short: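 ASK1 or Sdc1 was immunoprecipitated from cell lysates (0.5–1.0 mg input per sample), with or without competing test peptide. Lysis buffer contained protease and phosphatase inhibitors. Blots were probed for co-precipitated ASK1 and Sdc1, total ASK1, and phospho-ASK1 (pThr838/Thr845, pSer83, pSer966/Ser967).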

CAG cells = assay: ApoTox-GLO viability/apoptosis and TUNEL assay in CAG cells; assay type: cell-based, human; conditions: 24 hr
In short: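 CAG cells (2.5 × 10^4/well) were grown in complete medium with 1–30 μM test peptide for 24 hr at 37 °C. Viability and caspase activation/apoptosis were read by ApoTox-GLO as % of untreated cells.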

P3X63Ag8 myeloma cells = assay: Cell growth assay, mouse myeloma cells; assay type: cell-based; conditions: 30 μM peptide, three-day treatment, complete medium
In short: as §2

HUVEC(Sdc1−) = assay: Cell growth assay, HUVEC isolate lacking Sdc1; assay type: cell-based, human; conditions: 30 μM peptide, 3 days
In short: as §3

[3] = system: MDA-MB-231 breast carcinoma cells; assay: Stress and apoptosis marker antibody array, MDA-MB-231; assay type: cell-based, human; conditions: MDA-MB-231, 30 μM, up to 24 hr; compared with HUVEC response
In short: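 MDA-MB-231 cells in complete medium were treated with or without 30 μM test peptide for 1, 3, 9 or 24 hr. Whole-cell lysates from equal cell equivalents were run on a stress and apoptosis signalling antibody array. Relative fluorescence at 700 nm was read per target, in two separate experiments.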

[4] = Peptide stability in mouse serum; assay type: in vitro ADME; conditions: data not shown
[5] = Peptide stability in bovine serum; assay type: in vitro ADME; conditions: data not shown
HaCaT keratinocytes = assay: Cell growth assay, HaCaT; assay type: cell-based, human; conditions: 3, 10 or 30 μM peptide, 3 days
In short: (§4)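 Adherent cells (1–2 × 10^3/well) were grown with 3, 10 or 30 μM test peptide for 3 days at 37 °C. Carcinoma lines were kept in DMEM with 4 mM L-glutamine, 10% FBS and penicillin/streptomycin; SCC lines also received 1 μg/mL hydrocortisone. Cell number was read by CellTiter-GLO as % increase relative to untreated cells.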

[6] = system: UM-SCC47, SCC25, MDA-MB-468, MDA-MB-231, MCF-7 and SKBr3 carcinoma cells; assay: Cell growth assay, head and neck and breast carcinoma cell panel; assay type: cell-based, human; conditions: 3, 10 or 30 μM peptide, 3 days
In short: as §4

[7] = system: CAG and MM.1R myeloma cells; assay: Stress and apoptosis marker antibody array, myeloma cells; assay type: cell-based, human; conditions: CAG and MM.1R cells, 30 μM, over 9 hr
[8] = system: MCF10A breast epithelial cells; assay: Cell growth assay, MCF10A; assay type: cell-based, human; conditions: 3, 10 or 30 μM peptide, 3 days
In short: as §4

[9] = 1 μM JNK-IN-8 with 30 μM SSTNIGF1R, 9 hr
[10] = 10 μM SP600125 with SSTNIGF1R, data not shown

Chain of IGF1R and αvβ5 integrin complex with Sdc1 (P08069 31-736 limits assumed): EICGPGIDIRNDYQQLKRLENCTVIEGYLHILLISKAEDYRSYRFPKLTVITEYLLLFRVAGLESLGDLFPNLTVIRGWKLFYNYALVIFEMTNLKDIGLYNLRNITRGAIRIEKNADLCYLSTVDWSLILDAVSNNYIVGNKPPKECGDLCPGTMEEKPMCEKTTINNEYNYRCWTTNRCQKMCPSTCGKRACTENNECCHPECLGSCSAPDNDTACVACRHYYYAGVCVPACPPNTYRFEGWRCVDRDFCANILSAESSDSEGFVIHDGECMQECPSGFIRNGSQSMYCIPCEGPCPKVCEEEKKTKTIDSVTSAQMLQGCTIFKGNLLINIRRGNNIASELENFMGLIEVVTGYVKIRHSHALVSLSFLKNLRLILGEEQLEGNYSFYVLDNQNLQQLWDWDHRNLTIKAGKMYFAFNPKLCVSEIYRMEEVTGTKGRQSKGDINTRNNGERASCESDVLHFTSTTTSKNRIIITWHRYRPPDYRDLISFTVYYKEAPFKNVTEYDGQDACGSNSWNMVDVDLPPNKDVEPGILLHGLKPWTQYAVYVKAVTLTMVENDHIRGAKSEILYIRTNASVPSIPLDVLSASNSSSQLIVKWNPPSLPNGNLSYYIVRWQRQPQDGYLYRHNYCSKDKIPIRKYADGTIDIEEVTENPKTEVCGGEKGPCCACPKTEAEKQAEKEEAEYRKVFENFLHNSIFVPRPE
Chain of IGF1R and αvβ5 integrin complex with Sdc1 (P08069 741-1367 limits assumed): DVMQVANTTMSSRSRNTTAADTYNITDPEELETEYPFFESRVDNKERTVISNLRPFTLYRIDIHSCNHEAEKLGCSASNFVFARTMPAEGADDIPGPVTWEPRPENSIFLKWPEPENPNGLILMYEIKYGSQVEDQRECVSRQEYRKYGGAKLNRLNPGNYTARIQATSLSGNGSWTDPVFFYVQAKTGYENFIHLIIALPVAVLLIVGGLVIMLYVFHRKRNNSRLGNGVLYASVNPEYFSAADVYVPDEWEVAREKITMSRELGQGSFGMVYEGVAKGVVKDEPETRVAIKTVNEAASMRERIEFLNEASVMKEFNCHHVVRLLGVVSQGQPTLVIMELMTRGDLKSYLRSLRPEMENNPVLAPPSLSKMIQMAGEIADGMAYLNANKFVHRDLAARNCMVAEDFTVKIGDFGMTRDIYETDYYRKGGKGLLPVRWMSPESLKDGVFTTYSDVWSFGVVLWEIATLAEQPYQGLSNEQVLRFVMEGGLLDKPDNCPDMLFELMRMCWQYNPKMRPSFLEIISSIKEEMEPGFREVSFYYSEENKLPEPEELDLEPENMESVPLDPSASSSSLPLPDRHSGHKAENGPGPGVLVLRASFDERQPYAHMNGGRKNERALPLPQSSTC
Chain of IGF1R and αvβ5 integrin complex with Sdc1 (P06756 31-889 limits assumed): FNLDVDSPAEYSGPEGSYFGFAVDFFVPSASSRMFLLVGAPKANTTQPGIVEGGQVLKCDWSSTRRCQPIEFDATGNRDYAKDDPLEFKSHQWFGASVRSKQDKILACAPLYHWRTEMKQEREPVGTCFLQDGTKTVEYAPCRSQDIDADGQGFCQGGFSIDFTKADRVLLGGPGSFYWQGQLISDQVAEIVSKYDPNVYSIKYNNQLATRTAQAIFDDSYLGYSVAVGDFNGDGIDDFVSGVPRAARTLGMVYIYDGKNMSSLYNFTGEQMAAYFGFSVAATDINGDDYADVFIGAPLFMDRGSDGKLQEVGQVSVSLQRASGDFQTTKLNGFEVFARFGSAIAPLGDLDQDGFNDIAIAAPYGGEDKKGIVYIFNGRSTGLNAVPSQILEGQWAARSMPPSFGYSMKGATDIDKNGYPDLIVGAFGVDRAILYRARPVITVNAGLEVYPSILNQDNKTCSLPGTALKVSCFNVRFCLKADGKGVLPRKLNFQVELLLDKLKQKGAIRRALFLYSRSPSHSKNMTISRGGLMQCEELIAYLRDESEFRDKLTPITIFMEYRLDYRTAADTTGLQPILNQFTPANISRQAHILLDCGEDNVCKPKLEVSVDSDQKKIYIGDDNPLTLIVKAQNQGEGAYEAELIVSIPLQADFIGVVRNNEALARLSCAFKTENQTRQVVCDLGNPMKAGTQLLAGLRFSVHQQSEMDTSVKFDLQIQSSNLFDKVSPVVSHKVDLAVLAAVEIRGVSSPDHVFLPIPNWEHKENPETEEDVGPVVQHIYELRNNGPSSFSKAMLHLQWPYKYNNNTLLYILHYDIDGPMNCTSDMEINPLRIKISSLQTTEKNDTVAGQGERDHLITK
Chain of IGF1R and αvβ5 integrin complex with Sdc1 (P06756 891-1048 limits assumed): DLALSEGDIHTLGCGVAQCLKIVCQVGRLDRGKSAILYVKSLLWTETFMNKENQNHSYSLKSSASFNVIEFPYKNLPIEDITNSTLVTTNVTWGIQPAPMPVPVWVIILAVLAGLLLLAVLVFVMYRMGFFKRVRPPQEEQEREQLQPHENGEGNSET
Chain of IGF1R and αvβ5 integrin complex with Sdc1 (P18084 24-799): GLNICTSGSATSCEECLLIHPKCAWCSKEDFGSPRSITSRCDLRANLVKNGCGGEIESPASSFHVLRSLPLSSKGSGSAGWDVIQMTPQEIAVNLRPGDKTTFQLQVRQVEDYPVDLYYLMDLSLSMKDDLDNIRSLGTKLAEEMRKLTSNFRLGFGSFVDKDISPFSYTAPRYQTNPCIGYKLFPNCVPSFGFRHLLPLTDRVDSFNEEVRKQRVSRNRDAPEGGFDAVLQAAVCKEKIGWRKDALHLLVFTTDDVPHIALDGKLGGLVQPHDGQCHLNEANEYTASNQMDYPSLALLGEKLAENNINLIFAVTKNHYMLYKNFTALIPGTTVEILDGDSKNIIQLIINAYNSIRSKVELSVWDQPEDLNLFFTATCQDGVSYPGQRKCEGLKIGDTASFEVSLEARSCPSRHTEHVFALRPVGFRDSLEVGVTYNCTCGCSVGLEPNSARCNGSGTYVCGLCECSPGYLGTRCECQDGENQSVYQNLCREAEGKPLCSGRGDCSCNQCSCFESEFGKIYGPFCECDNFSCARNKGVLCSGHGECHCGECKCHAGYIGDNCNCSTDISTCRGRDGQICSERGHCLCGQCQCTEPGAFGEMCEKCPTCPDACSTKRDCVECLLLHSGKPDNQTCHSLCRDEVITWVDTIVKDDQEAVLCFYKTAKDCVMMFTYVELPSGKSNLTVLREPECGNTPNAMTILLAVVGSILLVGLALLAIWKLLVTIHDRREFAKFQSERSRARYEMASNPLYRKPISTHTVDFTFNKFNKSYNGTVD

## Cc1cc(NC(=O)c2cccc(NC(=O)/C=C/CN(C)C)c2)ccc1Nc1nccc(-c2cccnc2)n1 [JNK-IN-8]
CAG myeloma cells; [9]
  block of SSTNIGF1R-induced caspase 3/7 activation: complete block
MM.1R myeloma cells; [9]
  block of SSTNIGF1R-induced caspase 3/7 activation: complete block

## Oc1c2ccccc2c2c3c(cccc13)N=N2 [SP600125]
CAG myeloma cells; [10]
  block of SSTNIGF1R-induced caspase 3/7 activation: Near identical results
MM.1R myeloma cells; [10]
  block of SSTNIGF1R-induced caspase 3/7 activation: Near identical results

## SSTNIGF1R-T: truncated synstatin peptide comprising amino acids 94–119 of Sdc1 (AGEKPEEGEPVLHVEAEPGFTARDKE)
[1]
  fold less effective than SSTNIGF1R at causing myeloma cell loss: 3–10 fold
[2]; 1, 3 or 10 μM peptide, myeloma cell lysates
  disruption of capture of IGF1R and αvβ5 integrin by Sdc1: disrupts capture of IGF1R and αvβ5 integrin by Sdc1
[2]; myeloma cells, relative to SSTNIGF1R
  fold less effective than SSTNIGF1R at disrupting IGF1R capture by Sdc1: 3–10 fold
HMEC-1 endothelial cells
  growth of HMEC-1 endothelial cells: without effect
HUVEC endothelial cells
  growth of HUVEC endothelial cells: without effect
CAG myeloma xenografts; MECA-32 staining intensity
  effect on tumor angiogenesis: no significant effect

## SSTNIGF1R: peptide that inhibits IGF1R capture by Sdc1; comprised of amino acids 92–119 in mouse Sdc1 (LPAGEKPEEGEPVLHVEAEPGFTARDKE)
HUVECs
  apoptosis markers (antibody array): Activation of the JNK pathway and caspase-3, and a reduction in levels of IkBα
ASK1
  co-immunoprecipitation of ASK1 with Sdc1: prevented
CAG myeloma cells; 30 μM SSTNIGF1R alone, 9 hr
  increase in caspase 3/7 activity relative to vehicle: ~5 fold
CAG cells; 30 μM
  apoptosis by TUNEL assay: DNA fragmentation
CAG cells; 1–30 μM
  apoptosis: caspase activation (ApoTox-GLO): executioner caspase activation
  cell viability (ApoTox-GLO): significant loss of viability
P3X63Ag8 myeloma cells
  growth of mouse myeloma cells: significantly reduced
HUVEC(Sdc1−)
  growth of HUVEC isolate lacking Sdc1: insensitive
[3]
  apoptosis markers (antibody array): almost identical apoptotic response
HMEC-1 endothelial cells
  growth of HMEC-1 endothelial cells: inhibits the growth
HUVEC endothelial cells
  growth of HUVEC endothelial cells: inhibits the growth
[4]
  activity retained after incubation in mouse serum: retains full activity
[5]
  activity retained after incubation in bovine serum: retains full activity
CAG myeloma xenografts; MECA-32 staining intensity
  reduction of blood vessel density in residual tumors: over 90%
CAG myeloma xenografts; nude mice, CAG tumors, 8 tumors per cohort
  tumors eradicated: 3 of the 8
HaCaT keratinocytes
  growth of non-transformed HaCaT keratinocytes: unaffected
[6]
  growth of head and neck and breast carcinoma cells: reduced growth
[7]
  apoptosis markers (antibody array): increased phosphorylation of p53 (Ser15), activation of JNK and activation of caspase-3
[8]
  growth of non-transformed MCF10A breast epithelial cells: unaffected
